Laboratory results as given in ChEMBL document CHEMBL1208671, “Small structural changes of pentacyclic lupane type triterpenoid derivatives lead to significant differences in their anticancer properties” (Eur J Med Chem, 2010).
The source made the active and inactive calls. The rule behind the calls is not given here.

Key:
HT-29 [1] = assay: Induction of apoptosis in human HT-29 cells at IC90 concentration after 48 hrs using annexin V and propidium iodide staining by FACS analysis relative to control; assay type: functional
HT-29 [2] = assay: Induction of apoptosis in human HT-29 cells assessed as DNA fragmentation at IC90 concentration after 24 hrs using ethidium bromide staining by DNA gel electrophoresis; assay type: functional, cell-based
How it was run: (§1)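 RPMI 1640 cultures (10 % heat-inactivated FBS, 37°C, 5 % CO2) were exposed to the IC90 concentration for 24 h. For trypan blue exclusion, cells excluding the dye were scored as viable or early apoptotic and blue cells as necrotic. DNA was run on agarose gels, where internucleosomal laddering (180 bp multiples) indicates apoptosis and a smear indicates necrosis.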

MCF7 = assay: Cytotoxicity against human MCF7 cells after 96 hrs by SRB colorimetric assay; assay type: functional, cell-based; conditions: MCF7, 96 h
How it was run: (§2)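 Cells kept as monolayers in RPMI 1640 with 10 % heat-inactivated FBS and 1 % penicillin/streptomycin, 37°C, 5 % CO2, seeded at optimal density. Exponentially growing cells exposed to compound for 96 h, fixed with 10 % TCA, stained with sulforhodamine B for 30 min, washed with 1 % acetic acid, bound dye dissolved in 10 mM Tris base, OD read at 570 nm. IC50 estimated from semi-log dose-response curves versus untreated controls.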

[3] = Cytotoxicity against human 518A2 cells after 96 hrs by SRB colorimetric assay; assay type: functional, cell-based; conditions: 518A2, 96 h; how it was run: as §2
HT-29 [4] = assay: Cytotoxicity against human HT-29 cells after 96 hrs by SRB colorimetric assay; assay type: functional, cell-based; conditions: HT-29, 96 h; how it was run: as §2
SW-1736 = assay: Cytotoxicity against human SW1736 cells after 96 hrs by SRB colorimetric assay; assay type: functional, cell-based; conditions: SW-1736, 96 h; how it was run: as §2
[5] = Cytotoxicity against human A253 cells after 96 hrs by SRB colorimetric assay; assay type: functional, cell-based; conditions: A253, 96 h; how it was run: as §2
A2780 = assay: Cytotoxicity against human A2780 cells after 96 hrs by SRB colorimetric assay; assay type: functional, cell-based; conditions: A2780, 96 h; how it was run: as §2
A549 = assay: Cytotoxicity against human A549 cells after 96 hrs by SRB colorimetric assay; assay type: functional, cell-based; conditions: A549, 96 h; how it was run: as §2
A-431 = assay: Cytotoxicity against human A431 cells after 96 hrs by SRB colorimetric assay; assay type: functional, cell-based; conditions: A-431, 96 h; how it was run: as §2
HT-29 [6] = assay: Induction of apoptosis in human HT-29 cells assessed as upregulation of caspase 8 activity at IC90 concentration after 24 hrs; assay type: functional, cell-based
How it was run: (§3)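 HT-29 monolayers were kept in RPMI 1640 with 10 % heat-inactivated FBS and 1 % penicillin/streptomycin at 37°C in 5 % CO2. Cells were exposed to the test agent, and caspase-2, -3, -8 and -9 activities were measured after 2, 6 and 24 h.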

HT-29 [7] = assay: Induction of apoptosis in human HT-29 cells assessed as upregulation of caspase 2 activity at IC90 concentration after 2 hrs; assay type: functional, cell-based; how it was run: as §3
HT-29 [8] = assay: Cell cycle arrest in human HT-29 cells assessed as accumulation at G1 phase at IC90 concentration after 48 hrs using propidium iodide staining by flow cytometry; assay type: functional
How it was run: (§4)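 Exponentially growing cells were exposed to the IC90 concentration for 24 and 48 h. Cell-cycle phase distribution, including the sub-G1 apoptotic peak, was compared with untreated controls at each time.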

HT-29 [9] = assay: Induction of apoptosis in human HT-29 cells assessed as upregulation of caspase 8 activity at IC90 concentration after 6 hrs; assay type: functional, cell-based; how it was run: as §3
HT-29 [10] = assay: Induction of apoptosis in human HT-29 cells assessed as upregulation of caspase 2 activity at IC90 concentration after 6 hrs; assay type: functional, cell-based; how it was run: as §3
HT-29 [11] = assay: Induction of apoptosis in human HT-29 cells assessed as upregulation of caspase 2 activity at IC90 concentration after 24 hrs; assay type: functional, cell-based; how it was run: as §3
HT-29 [12] = assay: Induction of apoptosis in human HT-29 cells assessed as upregulation of caspase 3 activity at IC90 concentration after 6 hrs; assay type: functional, cell-based; how it was run: as §3
HT-29 [13] = assay: Cell cycle arrest in human HT-29 cells assessed as accumulation at subG1 phase at IC90 concentration after 48 hrs using propidium iodide staining by flow cytometry; assay type: functional; how it was run: as §4
HT-29 [14] = assay: Induction of apoptosis in human HT-29 cells assessed as programmed cell death at IC90 concentration after 24 hrs by trypan blue exclusion test; assay type: functional, cell-based; how it was run: as §1
HT-29 [15] = assay: Cell cycle arrest in human HT-29 cells assessed as accumulation at S phase at IC90 concentration after 48 hrs using propidium iodide staining by flow cytometry; assay type: functional; how it was run: as §4
HT-29 [16] = assay: Induction of apoptosis in human HT-29 cells assessed as upregulation of caspase 9 activity at IC90 concentration after 6 hrs; assay type: functional, cell-based; how it was run: as §3
HT-29 [17] = assay: Induction of apoptosis in human HT-29 cells assessed as upregulation of caspase 9 activity at IC90 concentration after 24 hrs; assay type: functional, cell-based; how it was run: as §3
HT-29 [18] = assay: Cell cycle arrest in human HT-29 cells assessed as accumulation at G2/M phase at IC90 concentration after 48 hrs using propidium iodide staining by flow cytometry; assay type: functional; how it was run: as §4
HT-29 [19] = assay: Cell cycle arrest in human HT-29 cells assessed as accumulation at S phase at IC90 concentration after 24 hrs using propidium iodide staining by flow cytometry; assay type: functional; how it was run: as §4
HT-29 [20] = assay: Induction of apoptosis in human HT-29 cells assessed as upregulation of caspase 3 activity at IC90 concentration after 24 hrs; assay type: functional, cell-based; how it was run: as §3
HT-29 [21] = assay: Cell cycle arrest in human HT-29 cells assessed as accumulation at G2/M phase at IC90 concentration after 24 hrs using propidium iodide staining by flow cytometry; assay type: functional; how it was run: as §4
HT-29 [22] = assay: Induction of apoptosis in human HT-29 cells assessed as upregulation of caspase 9 activity at IC90 concentration after 2 hrs; assay type: functional, cell-based; how it was run: as §3
HT-29 [23] = assay: Induction of apoptosis in human HT-29 cells assessed as upregulation of caspase 3 activity at IC90 concentration after 2 hrs; assay type: functional, cell-based; how it was run: as §3
HT-29 [24] = assay: Cell cycle arrest in human HT-29 cells assessed as accumulation at subG1 phase at IC90 concentration after 24 hrs using propidium iodide staining by flow cytometry; assay type: functional; how it was run: as §4
HT-29 [25] = assay: Cell cycle arrest in human HT-29 cells assessed as accumulation at G1 phase at IC90 concentration after 24 hrs using propidium iodide staining by flow cytometry; assay type: functional; how it was run: as §4
HT-29 [26] = assay: Induction of apoptosis in human HT-29 cells assessed as upregulation of caspase 8 activity at IC90 concentration after 2 hrs; assay type: functional, cell-based; how it was run: as §3

C=C(C)[C@@H]1CC[C@]2(C(=O)O)CC[C@]3(C)[C@H](CC[C@@H]4[C@@]5(C)CC[C@H](O)C(C)(C)[C@@H]5CC[C@]43C)[C@@H]12
Activity (HT-29 [1]): Active
Activity (HT-29 [2]): Active

C=C(C)[C@@H]1CC[C@]2(C(=O)NC(CO)(CO)CO)CC[C@]3(C)[C@H](CC[C@@H]4[C@@]5(C)CC[C@H](O)C(C)(C)[C@@H]5CC[C@]43C)[C@@H]12
IC50 (MCF7): > 100 µM
IC50 [3]: > 100 µM
IC50 (HT-29 [4]): > 100 µM
IC50 (SW-1736): > 100 µM
IC50 [5]: > 100 µM
IC50 (A2780): > 100 µM
IC50 (A549): > 100 µM
IC50 (A-431): > 100 µM

C=C(C)[C@@H]1CC[C@]2(C(=O)O)CC[C@]3(C)[C@H](CC[C@@H]4[C@@]5(C)CCC(=O)C(C)(C)[C@@H]5CC[C@]43C)[C@@H]12 [BETUNOLIC ACID]
IC50 (MCF7): 10.4 µM
IC50 [3]: 10.4 µM
IC50 (HT-29 [4]): 10 µM
IC50 (SW-1736): 3.05 µM
IC50 [5]: 10.1 µM
IC50 (A2780): 2.98 µM
IC50 (A549): 10.1 µM
IC50 (A-431): 3.26 µM

C=C(C)[C@@H]1CC[C@]2(C(=O)OCC(N)(CO)CO)CC[C@]3(C)[C@H](CC[C@@H]4[C@@]5(C)CCC(=O)C(C)(C)[C@@H]5CC[C@]43C)[C@@H]12
Activity (HT-29 [6]): inactive
Activity (HT-29 [1]): 20%
Activity (HT-29 [7]): Active
Activity (HT-29 [2]): Active
IC50 (MCF7): 10.6 µM
Activity (HT-29 [8]): inactive
Activity (HT-29 [9]): inactive
IC50 [3]: 10.8 µM
IC50 (HT-29 [4]): 9.44 µM
IC50 (SW-1736): 10.1 µM
IC50 [5]: 10.5 µM
Activity (HT-29 [10]): inactive
Activity (HT-29 [11]): inactive
IC50 (A2780): 10 µM
IC50 (A549): 10.8 µM
IC50 (A-431): 10.1 µM
Activity (HT-29 [12]): inactive
Activity (HT-29 [13]): inactive
Activity (HT-29 [14]): Active
Activity (HT-29 [15]): inactive
Activity (HT-29 [16]): inactive
Activity (HT-29 [17]): inactive
Activity (HT-29 [18]): inactive

C=C(C)[C@@H]1CC[C@]2(C(=O)NC(CO)(CO)CO)CC[C@]3(C)[C@H](CC[C@@H]4[C@@]5(C)CC[C@H](OC(C)=O)C(C)(C)[C@@H]5CC[C@]43C)[C@@H]12
IC50 (MCF7): 29.4 µM
IC50 [3]: 29.6 µM
IC50 (HT-29 [4]): 10 µM
IC50 (SW-1736): 10.2 µM
IC50 [5]: 29.5 µM
IC50 (A2780): 10.1 µM
IC50 (A549): 30.5 µM
IC50 (A-431): 10.3 µM

C=C(C)[C@@H]1CC[C@]2(C(=O)OCC(N)(CO)CO)CC[C@]3(C)[C@H](CC[C@@H]4[C@@]5(C)CC[C@H](OC(C)=O)C(C)(C)[C@@H]5CC[C@]43C)[C@@H]12
Activity (HT-29 [19]): 19.83%
Activity (HT-29 [6]): inactive
Activity (HT-29 [1]): 20%
Activity (HT-29 [7]): inactive
Activity (HT-29 [20]): inactive
Activity (HT-29 [21]): 16.39%
Activity (HT-29 [2]): Active
IC50 (MCF7): 2.76 µM
Activity (HT-29 [22]): inactive
Activity (HT-29 [8]): 18.07%
IC50 [3]: 2.87 µM
IC50 (HT-29 [4]): 2.45 µM
Activity (HT-29 [23]): inactive
IC50 (SW-1736): 3.73 µM
IC50 [5]: 2.02 µM
Activity (HT-29 [10]): Active
Activity (HT-29 [11]): inactive
IC50 (A2780): 3.62 µM
IC50 (A549): 3.44 µM
IC50 (A-431): 2.54 µM
Activity (HT-29 [13]): 60.66%
Activity (HT-29 [24]): 25.11%
Activity (HT-29 [14]): Active
Activity (HT-29 [15]): 13.85%
Activity (HT-29 [25]): 38.41%
Activity (HT-29 [26]): inactive
Activity (HT-29 [17]): inactive
Activity (HT-29 [18]): 7.6%

C=C(C)[C@@H]1CC[C@]2(C(=O)OCC(CO)CO)CC[C@]3(C)[C@H](CC[C@@H]4[C@@]5(C)CC[C@H](O)C(C)(C)[C@@H]5CC[C@]43C)[C@@H]12
IC50 (MCF7): > 100 µM
IC50 [3]: > 100 µM
IC50 (HT-29 [4]): > 100 µM
IC50 (SW-1736): > 100 µM
IC50 [5]: > 100 µM
IC50 (A2780): > 100 µM
IC50 (A549): > 100 µM
IC50 (A-431): > 100 µM

C=C(C)[C@@H]1CC[C@]2(C(=O)O)CC[C@]3(C)[C@H](CC[C@@H]4[C@@]5(C)CC[C@H](OC(C)=O)C(C)(C)[C@@H]5CC[C@]43C)[C@@H]12
IC50 (MCF7): 11.1 µM
IC50 [3]: 4.65 µM
IC50 (HT-29 [4]): 16.1 µM
IC50 (SW-1736): 7.3 µM
IC50 [5]: 11.8 µM
IC50 (A2780): 19 µM
IC50 (A549): 6.73 µM
IC50 (A-431): 10.7 µM

C=C(C)[C@@H]1CC[C@]2(C(=O)OCC(N)(CO)CO)CC[C@]3(C)[C@H](CC[C@@H]4[C@@]5(C)CC[C@H](O)C(C)(C)[C@@H]5CC[C@]43C)[C@@H]12
IC50 (MCF7): > 100 µM
IC50 [3]: > 100 µM
IC50 (HT-29 [4]): 8.9 µM
IC50 (SW-1736): > 100 µM
IC50 [5]: > 100 µM
IC50 (A2780): 3.46 µM
IC50 (A549): > 100 µM
IC50 (A-431): 3.61 µM
